Results: ChEMBL document CHEMBL4680165, “β-Lactams with antiproliferative and antiapoptotic activity in breast and chemoresistant colon cancer cells” (Eur J Med Chem, 2020)

What was measured:
HOP-62 = assay: Antiproliferative activity against human HOP-62 cells assessed as cell growth inhibition; assay type: functional
Method in brief: (§1)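 NCI 60 cell line screen. Five concentrations (100, 10, 1, 0.1 and 0.01 µM) with 48 h drug exposure. GI50 is the molar concentration giving 50% growth inhibition; TGI and LC50 were also derived.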

A549 = assay: Antiproliferative activity against human A549 cells assessed as cell growth inhibition; assay type: functional; method in brief: as §1
Malme-3M = assay: Antiproliferative activity against human Malme-3M cells assessed as cell growth inhibition; assay type: functional; method in brief: as §1
MCF7 [1] = assay: Antiproliferative activity against human MCF7 cells assessed as reduction in cell viability after 72 hrs by alamar blue assay; assay type: functional, cell-based; conditions: MCF7, 72 h
Method in brief: (§2)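 Cells seeded at 5 x 10^3/well (MCF-7) or 1 x 10^4/well (HT-29, HEK-293T) and treated after 24 h with serial dilutions (0.001-100 µM) in 1% v/v ethanol vehicle. Alamar Blue 10% v/v added at 72 h, then 3-5 h at 37 °C in the dark; fluorescence ex 530/em 590 nm. Viability relative to vehicle; IC50 from dose-response curves; mean of three experiments in triplicate.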

MDA-MB-435 = assay: Antiproliferative activity against human MDA-MB-435 cells assessed as cell growth inhibition; assay type: functional; method in brief: as §1
ACHN = assay: Antiproliferative activity against human ACHN cells assessed as cell growth inhibition; assay type: functional; method in brief: as §1
OVCAR-3 = assay: Antiproliferative activity against human OVCAR-3 cells assessed as cell growth inhibition; assay type: functional; method in brief: as §1
[2] = Antiproliferative activity against human NCI-H332M cells assessed as cell growth inhibition; assay type: functional; method in brief: as §1
SF-539 = assay: Antiproliferative activity against human SF539 cells assessed as cell growth inhibition; assay type: functional
Method in brief: (§3)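 NCI60 cell line screen: cells exposed for 48 h to five concentrations (100, 10, 1, 0.1 and 0.01 µM). GI50 is the molar concentration giving 50% growth inhibition; TGI and LC50 were also determined.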

[3] = Selectivity index, ratio of IC50 for human MCF7 cells to IC50 for human HT-29 cells assessed as reduction in cell viability after 72 hrs by alamar blue assay; assay type: functional
SR = assay: Antiproliferative activity against human SR cells assessed as cell growth inhibition; assay type: functional; method in brief: as §3
[4] = test system: UDP-glucuronosyltransferases (UGTs); assay: Metabolic stability in human liver microsomes assessed as UGT-mediated N-glucuronidation by measuring half life at 3 uM measured up to 45 mins by LC-MS/MS analysis; assay type: ADME; conditions: microsomes, 0.75 h, 3 µM
Method in brief: (§4)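 Pooled human liver microsomes (0.5 mg/mL protein final) with alamethicin (25 µg/mg) in 0.1 M phosphate pH 7.4, compound 3 µM final (0.25% DMSO), preincubated 37 °C. Reaction started with UDPGA (1 mM final). Sampled at 0, 5, 15, 30, 45 min into methanol, analysed by LC-MS/MS. Minus-UDPGA control run 45 min. Single incubations; t½ and CLint taken from the elimination rate constant.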

OVCAR-5 = assay: Antiproliferative activity against human OVCAR-5 cells assessed as cell growth inhibition; assay type: functional; method in brief: as §1
MCF7 [5] = assay: Antiproliferative activity against human MCF7 cells assessed as cell growth inhibition; assay type: functional; method in brief: as §1
HT-29 [6] = assay: Antiproliferative activity against human HT-29 cells assessed as reduction in cell viability after 72 hrs by alamar blue assay; assay type: functional, cell-based; conditions: HT-29, 72 h; method in brief: as §2
MDA-MB-468 = assay: Antiproliferative activity against human MDA-MB-468 cells assessed as cell growth inhibition; assay type: functional; method in brief: as §1
SW-620 = assay: Antiproliferative activity against human SW-620 cells assessed as cell growth inhibition; assay type: functional; method in brief: as §3
[7] = test system: UDP-glucuronosyltransferases (UGTs); assay: Metabolic stability in human liver microsomes assessed as UGT-mediated N-glucuronidation by measuring intrinsic clearance at 3 uM measured up to 45 mins by LC-MS/MS analysis; assay type: ADME; conditions: microsomes, 0.75 h, 3 µM; method in brief: as §4
COLO 205 = assay: Antiproliferative activity against human COLO 205 cells assessed as cell growth inhibition; assay type: functional; method in brief: as §1
OVCAR-4 = assay: Antiproliferative activity against human OVCAR-4 cells assessed as cell growth inhibition; assay type: functional; method in brief: as §1
HT-29 [8] = assay: Antiproliferative activity against human HT-29 cells assessed as cell growth inhibition; assay type: functional; method in brief: as §1
NCI-H226 = assay: Antiproliferative activity against human NCI-H226 cells assessed as cell growth inhibition; assay type: functional; method in brief: as §1
Hs-578T = assay: Antiproliferative activity against human Hs-578T cells assessed as cell growth inhibition; assay type: functional; method in brief: as §1
BT-549 = assay: Antiproliferative activity against human BT-549 cells assessed as cell growth inhibition; assay type: functional; method in brief: as §1
MOLT-4 = assay: Antiproliferative activity against human MOLT-4 cells assessed as cell growth inhibition; assay type: functional; method in brief: as §1
786-0 = assay: Antiproliferative activity against human 786-0 cells assessed as cell growth inhibition; assay type: functional; method in brief: as §1
TK-10 = assay: Antiproliferative activity against human TK-10 cells assessed as cell growth inhibition; assay type: functional; method in brief: as §3
HL-60 = assay: Antiproliferative activity against human HL60 cells assessed as cell growth inhibition; assay type: functional; method in brief: as §1
NCI-H23 = assay: Antiproliferative activity against human NCI-H23 cells assessed as cell growth inhibition; assay type: functional; method in brief: as §1
HOP-92 = assay: Antiproliferative activity against human HOP-92 cells assessed as cell growth inhibition; assay type: functional; method in brief: as §1
NCI/ADR-RES = assay: Antiproliferative activity against human NCI/ADR-RES cells assessed as cell growth inhibition; assay type: functional; method in brief: as §1
SF-268 = assay: Antiproliferative activity against human SF-268 cells assessed as cell growth inhibition; assay type: functional; method in brief: as §1
HCC 2998 = assay: Antiproliferative activity against human HCC-2998 cells assessed as cell growth inhibition; assay type: functional; method in brief: as §1
U-251 = assay: Antiproliferative activity against human U251 cells assessed as cell growth inhibition; assay type: functional; method in brief: as §3
OVCAR-8 = assay: Antiproliferative activity against human OVCAR-8 cells assessed as cell growth inhibition; assay type: functional; method in brief: as §1
CAKI-1 = assay: Antiproliferative activity against human […] cells assessed as cell growth inhibition; assay type: functional; method in brief: as §1
A498 = assay: Antiproliferative activity against human A498 cells assessed as cell growth inhibition; assay type: functional; method in brief: as §1
HCT-15 = assay: Antiproliferative activity against human HCT-15 cells assessed as cell growth inhibition; assay type: functional; method in brief: as §1
NCI-H522 = assay: Antiproliferative activity against human […] cells assessed as cell growth inhibition; assay type: functional; method in brief: as §1
UACC-62 = assay: Antiproliferative activity against human UACC-62 cells assessed as cell growth inhibition; assay type: functional; method in brief: as §3
SK-MEL-5 = assay: Antiproliferative activity against human SK-MEL-5 cells assessed as cell growth inhibition; assay type: functional; method in brief: as §3
NCI-H460 = assay: Antiproliferative activity against human NCI-H460 cells assessed as cell growth inhibition; assay type: functional; method in brief: as §1
PC-3 = assay: Antiproliferative activity against human PC-3 cells assessed as cell growth inhibition; assay type: functional; method in brief: as §1
M14 = assay: Antiproliferative activity against human M14 cells assessed as cell growth inhibition; assay type: functional; method in brief: as §1
SK-OV-3 = assay: Antiproliferative activity against human SK-OV-3 cells assessed as cell growth inhibition; assay type: functional; method in brief: as §3
LOX IMVI = assay: Antiproliferative activity against human LOX IMVI cells assessed as cell growth inhibition; assay type: functional; method in brief: as §1
K562 = assay: Antiproliferative activity against human K-562 cells assessed as cell growth inhibition; assay type: functional; method in brief: as §1
UO-31 = assay: Antiproliferative activity against human UO-31 cells assessed as cell growth inhibition; assay type: functional; method in brief: as §3
SF-295 = assay: Antiproliferative activity against human SF295 cells assessed as cell growth inhibition; assay type: functional; method in brief: as §1
RPMI-8226 = assay: Antiproliferative activity against human RPMI-8226 cells assessed as cell growth inhibition; assay type: functional; method in brief: as §1
SK-MEL-28 = assay: Antiproliferative activity against human SK-MEL-28 cells assessed as cell growth inhibition; assay type: functional; method in brief: as §3
DU-145 = assay: Antiproliferative activity against human DU-145 cells assessed as cell growth inhibition; assay type: functional; method in brief: as §1
EKVX = assay: Antiproliferative activity against human EKVX cells assessed as cell growth inhibition; assay type: functional; method in brief: as §1
SNB-75 = assay: Antiproliferative activity against human SNB-75 cells assessed as cell growth inhibition; assay type: functional; method in brief: as §3
IGROV-1 = assay: Antiproliferative activity against human IGROV-1 cells assessed as cell growth inhibition; assay type: functional; method in brief: as §1
MDA-MB-231 = assay: Antiproliferative activity against human MDA-MB-231 cells assessed as cell growth inhibition; assay type: functional; method in brief: as §1
KM12 = assay: Antiproliferative activity against human KM12 cells assessed as cell growth inhibition; assay type: functional; method in brief: as §1
T47D = assay: Antiproliferative activity against human T47D cells assessed as cell growth inhibition; assay type: functional; method in brief: as §3
SK-MEL-2 = assay: Antiproliferative activity against human SK-MEL-2 cells assessed as cell growth inhibition; assay type: functional; method in brief: as §3
SNB-19 = assay: Antiproliferative activity against human SNB-19 cells assessed as cell growth inhibition; assay type: functional; method in brief: as §3
HCT-116 = assay: Antiproliferative activity against human HCT-116 cells assessed as cell growth inhibition; assay type: functional; method in brief: as §1
SN12C = assay: Antiproliferative activity against human SN12C cells assessed as cell growth inhibition; assay type: functional; method in brief: as §3
CCRF-CEM = assay: Antiproliferative activity against human CCRF-CEM cells assessed as cell growth inhibition; assay type: functional; method in brief: as §1

GI50 (A549): 36.8 nM | IC50 (MCF7 [1]): 17 nM | GI50 (MDA-MB-435): 18.7 nM | GI50 (ACHN): 44 nM | GI50 (OVCAR-3): 28 nM | t1/2 [4]: 23.5 h | GI50 (OVCAR-5): 51.7 nM | GI50 (MCF7 [5]): 29.6 nM | IC50 (HT-29 [6]): 9 nM | GI50 (MDA-MB-468): 28.7 nM | GI50 (SW-620): 41.9 nM | CLH [7]: 0.98 µL/min/mg | GI50 (COLO 205): 19.4 nM | GI50 (OVCAR-4): 87.1 nM | GI50 (HT-29 [8]): 26 nM | GI50 (NCI-H226): 35 nM | GI50 (BT-549): 26.6 nM | GI50 (MOLT-4): 38.1 nM | GI50 (786-0): 31.4 nM | GI50 (HL-60): 22.3 nM | GI50 (NCI-H23): 48.9 nM | GI50 (HCC 2998): 39.4 nM | GI50 (U-251): 35.9 nM | GI50 (OVCAR-8): 34.4 nM | GI50 (HCT-15): 33.6 nM | GI50 (NCI-H522): 18.6 nM | GI50 (SK-MEL-5): 27.1 nM | GI50 (NCI-H460): 34.4 nM | GI50 (PC-3): 40.3 nM | GI50 (SK-OV-3): 34.8 nM | GI50 (K562): 32.1 nM | GI50 (RPMI-8226): 41.3 nM | GI50 (SK-MEL-28): 1370 nM | GI50 (DU-145): 35.4 nM | GI50 (MDA-MB-231): 45.2 nM | GI50 (T47D): > 100000 nM | GI50 (SK-MEL-2): 35.4 nM | GI50 (HCT-116): 32.4 nM | GI50 (CCRF-CEM): 36.1 nM
Compound: COc1ccc([C@H]2[C@H](c3ccccc3)C(=O)N2c2cc(OC)c(OC)c(OC)c2)cc1F
GI50 (HOP-62): 37.9 nM | GI50 (Malme-3M): > 100000 nM | GI50 [2]: 68.7 nM | GI50 (SF-539): 23.4 nM | Ratio IC50 [3]: 1.88 | GI50 (SR): 37.3 nM | GI50 (Hs-578T): 43.4 nM | GI50 (TK-10): 1680 nM | GI50 (HOP-92): 2840 nM | GI50 (NCI/ADR-RES): 39.4 nM | GI50 (SF-268): 44.3 nM | GI50 (CAKI-1): 33.2 nM | GI50 (A498): 27 nM | GI50 (UACC-62): 54.3 nM | GI50 (M14): 22.6 nM | GI50 (LOX IMVI): 29.6 nM | GI50 (UO-31): 77.1 nM | GI50 (SF-295): 29 nM | GI50 (EKVX): 77.6 nM | GI50 (SNB-75): 31.4 nM | GI50 (IGROV-1): 42.8 nM | GI50 (KM12): 33.1 nM | GI50 (SNB-19): 49.9 nM | GI50 (SN12C): 56.1 nM
